“And” between values parts separate entries of the source, which are not always exact repeats. Equal values may be shown once.
Legend:
Assay type in all cases: functional, Blood
[1] = species: Rattus norvegicus; experiment: Oral hypotensive activity in spontaneously hypertensive rats by using tail-cuff method measured as the initial BP
How it was run: (§1)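 Okamoto-Aoki strain spontaneously hypertensive rats. Compounds were suspended in distilled water with Tween 80 and given orally every day at 50, 30, 10 or 3 mg/kg. Systolic BP was measured by tail-cuff plethysmography on day 1 (predose and 2 h), day 3 (predose and 2 h) and day 5 (predose, 2 and 4 h). The screen used 4 rats; dose-response used 4–8 rats per dose.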

[2] = species: Rattus norvegicus; experiment: Oral hypotensive activity in spontaneously hypertensive rats by using tail-cuff method measured as change in systolic BP
How it was run: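 Okamoto-Aoki spontaneously hypertensive rats. Compound suspended in distilled water with Tween 80, given po daily, screening dose 50 mg/kg, dose-response at 50, 30, 10 or 3 mg/kg unless stated. Systolic BP by tail-cuff plethysmography on day 1 predose and 2 h, day 3 predose and 2 h, and day 5 predose, 2 and 4 h. Reported as peak decrease on day 3 (or day 5) at 2 h ± SEM. n = 4 in screen, 4–8 per dose.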

[3] = species: Rattus norvegicus; experiment: Hypotensive activity in renal hypertensive rats by using tail-cuff method measured as BP on (1/2) day/h postdrug
How it was run: (§2)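 Renal hypertension made in male Sprague-Dawley rats (Grollman modification). Under pentobarbital (50 mg/kg ip), the right kidney was removed and silk sutures tied around both poles of the left kidney to constrict it. After 3 weeks, rats with systolic BP >150 mmHg were used. Compound given po daily to 4 rats. Systolic BP by tail-cuff plethysmography at the listed day/hour after dosing.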

[4] = species: Rattus norvegicus; experiment: Hypotensive activity in renal hypertensive rats by using tail-cuff method measured as BP on (2/0) day/h postdrug; how it was run: as §2
[5] = species: Rattus norvegicus; experiment: Hypotensive activity in renal hypertensive rats by using tail-cuff method measured as BP on (2/2) day/h postdrug; how it was run: as §2
[6] = species: Rattus norvegicus; experiment: Hypotensive activity in renal hypertensive rats by using tail-cuff method measured as BP on (3/0) day/h postdrug; how it was run: as §2
[7] = species: Rattus norvegicus; experiment: Hypotensive activity in renal hypertensive rats by using tail-cuff method measured as BP on (3/2)day/h postdrug; how it was run: as §2
[8] = species: Rattus norvegicus; experiment: Hypotensive activity in renal hypertensive rats by using tail-cuff method measured as initial BP; how it was run: as §2
[9] = test system: Rattus norvegicus; experiment: Oral hypotensive activity in spontaneously hypertensive rats by using tail-cuff method measured as change in systolic BP at the dose of 50 mg/kg po.; conditions: 50 mg/kg; how it was run: as §1

Row | SMILES | BP [1] | Delta blood pressure [2] [mmHg] | further results
1 | OCCN1CCC2(CC1)Oc1ccccc1C2n1cccc1 (configuration not stated) | 170 mmHg | 39 | –
2 | CCCN1CCC2(CC1)Oc1ccccc1C2n1cccc1 (configuration not stated) | 177 mmHg | 14 | –
3 | C[C@H](CS)C(=O)N1CCC[C@H]1C(=O)O [CAPTOPRIL] | – | – | BP [3]: 181 mmHg; BP [4]: 185 mmHg; BP [5]: 169 mmHg; BP [6]: 163 mmHg; BP [7]: 152 mmHg; BP [8]: 192 mmHg
4 | c1ccc(CCN2CCC3(CC2)Oc2ccccc2C3n2cccc2)cc1 (configuration not stated) | 203 mmHg and 180 mmHg and 176 mmHg | – | –
5 | CN1CCC2(C1)Oc1ccccc1C2n1cccc1 (stereo in doubt; 11) | – | – | BP [9]: 180 mmHg; Delta blood pressure [9]: 14 mmHg
6 | N/C(=N\O)N1CCC2(CC1)Oc1ccccc1C2n1cccc1 (configuration not stated) | 209 mmHg | 24 | –
7 | CCN(CC)CCN1CCC2(CC1)Oc1ccccc1C2n1cccc1 (configuration not stated) | 185 mmHg | 38 | –

From ChEMBL document CHEMBL1122463, “2,3-dihydro-3-(1-pyrryl)spiro[benzofuran-2,4'-piperidine]s and 2,3-dihydro-3-(1-pyrryl)spiro[benzofuran-2,3'-pyrrolidine]s: novel antihypertensive agents” (1983)
